# Assay results of several laboratories.
# Each line is one published result; the experiments were not run side by side.
# Target: MAP kinase-interacting serine/threonine-protein kinase 1 (MKNK1, Homo sapiens, UniProt Q9BUB5)
SMILES,test,conditions,quantity,result
Nc1nc(Nc2ccccc2)sc1C(=O)c1c(F)cccc1F,"enzyme activity, inhibitor",10 µM,remaining activity,110%
N#CCCc1ccc2c(c1)-c1[nH]c3ccc([N+](=O)[O-])cc3c1CC(=O)N2,cell-free assay,0.5 µM,remaining signal,66.7%
CC(C)(C)c1nc2c(s1)c1nc(N)ncc1c1ccc(NS(=O)(=O)c3c(F)cccc3F)c(F)c12,"enzyme activity, inhibitor, radiometric",1 µM,remaining activity,117%
CC(C)(C)C(=O)c1sc(NC2CCCCC2)nc1N,"enzyme activity, inhibitor",10 µM,remaining activity,105%
FC(F)(F)Oc1cccc(-c2cnc3ccc(-c4ccncc4)nn23)c1,"enzyme activity, inhibitor, radiometric",5 µM,activity vs control,72%
Cc1ccc(C(=O)Nc2ccc(CN3CCN(C)CC3)c(C(F)(F)F)c2)cc1C#Cc1cnc2cccnn12,"enzyme activity, inhibitor",23.5 nM,remaining activity,98%
CNC(=O)c1cc(Oc2ccc(NC(=O)Nc3ccc(Cl)c(C(F)(F)F)c3)cc2)ccn1,cell-free assay,0.5 µM,remaining signal,75.1%
Cn1c(=O)n(-c2ccc(C(C)(C)C#N)cc2)c2c3cc(-c4cnc5ccccc5c4)ccc3ncc21,"enzyme activity, inhibitor",10 µM,remaining activity,101%
Nc1ncnc2n[nH]c(Nc3ccc(F)cc3)c12,cell-free assay,0.5 µM,remaining signal,75.2%
CCCCN(CCCC)C(=O)CN1C[C@H](c2cc(OC)c3c(c2)OCO3)[C@@H](C(=O)O)[C@@H]1CC(C)(C)CCC,"cell-free assay, competition with immobilised ligand",1 µM,remaining binding,93.3%
Cc1sc(C(=O)NC2COC2)cc1-n1cc(NC(=O)Nc2c(F)cccc2Cl)cn1,"enzyme activity, inhibitor",10 µM,remaining activity,94.2%
O=C(Nc1ccc(Oc2ccc(F)cc2)cc1)N1CCc2ncccc2[C@H]1c1ccc(F)cc1,"cell-free assay, competition with immobilised ligand",1 µM,remaining binding,95%
CS(=O)(=O)Nc1cccc(-c2csc(NC(=O)CSc3nc4nccnc4c(=O)n3CCc3ccccc3)n2)c1,"enzyme activity, inhibitor",10 µM,inhibition,-14%
COc1cc2ncnc(Nc3ccc(Oc4ccccc4)cc3C)c2cc1OC,"enzyme activity, inhibitor",1 µM,inhibition,2%
O=C(Nc1cnn(-c2csc(C(=O)NC3COC3)c2)c1)Nc1ccccc1Cl,"enzyme activity, inhibitor",5 µM,remaining activity,94.3%
COc1ccc2c(c1)O[C@H](c1ccc(OC)c(OC)c1)C[C@@H]2NC(=O)C1(c2ccc3c(c2)OC(F)(F)O3)CC1,"cell-free assay, competition with immobilised ligand",1 µM,remaining binding,81%
FC(F)c1nc2ccccc2n1-c1nc(N2CCOCC2)nc(N2CCOCC2)n1,"enzyme activity, inhibitor",10 µM,remaining activity,96%
O=C(O)[C@H]1[C@H](Cn2nnc3ccccc3c2=O)CC[C@@H]1C(=O)c1ccc(OCCC2CCOCC2)cc1,"cell-free assay, competition with immobilised ligand",1 µM,remaining binding,96%
CC/C(=N\NC(=O)NCc1cccc(O)c1)c1ccc(O)c(C)c1O,"enzyme activity, inhibitor",0.1 µM,inhibition,0.4%
CCC(=O)N[C@@H]1CC[C@H](C(=O)N(C)c2ccc(-c3nc4ccccc4o3)cc2)C1,"cell-free assay, competition with immobilised ligand",1 µM,remaining binding,95%
COc1cc(Nc2cnc(C#N)c(O[C@H](C)CN(C)C)n2)ncc1-c1cnn(C)c1,"enzyme activity, inhibitor, radiometric",10 µM,remaining activity,90%
COc1cc(Nc2c(C#N)cnc3cc(OCCCN4CCN(C)CC4)c(OC)cc23)c(Cl)cc1Cl,cell-free assay,0.5 µM,remaining signal,96.9%
CNCc1ccccc1-c1csc([C@H](C)Nc2nc(C)nc3cc(OC)c(OC)cc23)c1,"cell-free assay, competition with immobilised ligand",1 µM,remaining binding,91%
